The list is not random: actives were taken first. Their share in the collection is about 2.6%.
rRNA inh HTS = inhibitors of bacterial rRNA selective over humanized ribosomes. E. coli WT GFP vs humanized-ribosome RFP mutants, fluorescence, 24 h; hits give low values; DMSO median 0, no signal -100. GFP signal change (wild-type ribosome), % (no concentration beside the values). 350,000 tested, 1.6% active. AID 720706;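 active = significant combined selectivity score with lowered wild-type GFP, culture density cut under 30%, mutant RFP and density less affected; inactive = any of these conditions unmet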
S100A4 inh HTS = inhibitors of human S100A4 binding to myosin IIA peptide; P26447; S100A4/TAMRA-MyoIIA peptide fluorescence polarization; inhibition, % at 10.7 µM; 360,000 tested, 0.14% active; AID 652163;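 active = mean inhibition of at least 70% across replicates, with every replicate also reaching that level; inconclusive = mean inhibition reaches 70% but some replicates fall short; inactive = mean inhibition below 70%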
Target sequence (P26447 whole entry, looked up): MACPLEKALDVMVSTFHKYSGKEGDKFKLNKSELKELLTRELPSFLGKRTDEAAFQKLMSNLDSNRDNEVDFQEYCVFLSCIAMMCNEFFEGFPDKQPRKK
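Material: human S100A4 monomer with TAMRA-labelled myosin IIA peptide; buffer or medium: HEPES pH 7.2 with CaCl2, KCl, NaCl, DTT, Triton; compound dosing: one concentration per compound; schedule: 5 min incubation before reading; benchmarks: neutral control DMSO, positive control TFP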
miR-122 sensor = miR-122 inhibition in Huh7 cells. 340,000 tested, 0.3% active. activation (reporter increase), % at 12.5 µM. Huh7 miR-122 Renilla luciferase sensor, 48 h; neutral wells = 0, positive control = 100. AID 602342;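 active = mean replicate activation score at least 90 and every replicate individually at or above 90; inconclusive = only one of the two criteria met; inactive = neither criterion met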;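 note: higher luciferase means less miR-122 activity so hits act as miR-122 inhibitors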
Vif imaging = blocks HIV Vif function; HEK293T cells, Vif self-association by quenched fluorescence, imaging, 24 h; inhibition, % at 7.49 µM; 340,000 tested, 0.35% active; AID 602346; in the data active = inhibition above about 50%, passing the limit was not always enough; inconclusive = no clear call, values can overlap the other calls; inactive = below about 31%
FN deposit inh = fibronectin deposition inhibition | 350,000 tested, 0.086% active | AH1F fibroblasts, Alexa488-fibronectin deposition fluorescence, overnight | inhibition, % at 12.6 µM | AID 743247;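 active = mean inhibition across replicates of 30% or more, regardless of how many single replicates reach that level; inconclusive = mean under 30% yet at least half of replicates reach 30%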;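 note: positive control wells lacked labelled fibronectin entirely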
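Schedule: 1 h cell adhesion before compound, then overnight fibronectin incubation; test system: AH1F fibroblast monolayer depositing Alexa488-labelled fibronectin into matrix; quantity: 10000 AH1F cells per well; probe or stimulus: fluorescent fibronectin at 24 nM final; signal: fluorescence, ex 485 nm, em 525 nm; evaluation: percent inhibition as loss of matrix-bound fibronectin fluorescence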
Env fusion inh = HIV envelope-mediated fusion inhibition | inhibition, % at 12.3 µM | 360,000 tested, 1.1% active | HeLa-JRFL Env/CEM21 cell fusion, luciferase;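 active = mean replicate inhibition score of at least 50 and every replicate individually at or above 50; inconclusive = only one of the two criteria met; inactive = mean below 50 and not all replicates reaching 50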;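 note: 0% = plate neutral controls and 100% = maraviroc near 300 nM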
An asterisk follows results filed as active; ? = inconclusive; nt = not tested or not shown; [ ] = remark or other dose.

SMILES	rRNA inh HTS	S100A4 inh HTS	miR-122 sensor	Vif imaging	FN deposit inh	Env fusion inh
O=C(CN1C(=O)c2ccccc2S1(=O)=O)c1ccc(F)cc1	11	1	-3	8	-4	?
O=C(NCC[C@@H]1CC[C@@H](NS(=O)(=O)c2ccc(Oc3ccccc3)cc2)[C@@H](CO)O1)C1CC1	-2	17	nt	nt	1	18[16.7 µM]
COc1ccc(-n2c(C)cc(C(=O)NC3CCCCC3)c2C)cc1	-23*	2	nt	-4	nt	nt
CC1(C)CC(=O)C=C(NCc2ccc(Cl)c(Cl)c2)C1	nt	nt	nt	3	-7	60*
C[C@@H]1CCCCO[C@H](CN(C)C(=O)Nc2ccc(C(F)(F)F)cc2)[C@H](C)CN([C@@H](C)CO)C(=O)c2cc(NC(=O)c3ccccc3)ccc2O1	-1	4	-11[16.7 µM]	nt	nt	73*[16.7 µM]
COc1ccccc1OCC(=O)Nc1ccc(S(=O)(=O)N2CCN(C)CC2)cc1	11	2	-1	-4	6	9
COc1ccc(N2CCN(c3ccc(N4C(=O)CC(C)C4=O)cc3[N+](=O)[O-])CC2)cc1 (stereo not given)	-29*	2	3	-3	4	-17
O=C1[C@H]2[C@@H](C3CC3)N3C(=O)CN(CC4CC4)C(=O)[C@@]3(Cc3ccccc3)[C@H]2C(=O)N1c1ccccc1	10	-10	-4	3	4	70*
COc1ccc2c3c(n(C)c2c1)[C@H](CO)N(C(=O)c1cccnc1)CC31CCN(S(=O)(=O)c2ccccc2)CC1	-5	nt	nt	nt	nt	nt
CN(C)C(=O)CSc1nnc(Cc2ccccc2)n1Cc1ccco1	nt	nt	nt	-3	7	-2
CCOc1ccc(NC(=O)C(CC)n2nc(C)c3c(C)n(-c4ccccc4)nc3c2=O)cc1 (stereo not given)	-23*	-3	-4	-1	8	10
CN(C)c1cccc(C(=O)NNC(=S)NC2CC3CCC2C3)c1 (stereo not given)	-24*	-4	5	14	-6	-7
COc1ccc(NS(=O)(=O)c2cc(NC(=O)c3ccc(=O)[nH]c3)ccc2N2CCCC2)cc1	-21	1	155*	nt	12	-57
O=C(NCc1ccccc1)C1=C[C@@H](c2csc3ccccc23)C[C@@H](OCCCCO)O1	-3	-5	nt	nt	-16	81*
CC(=O)Nc1ccc(/C=C(\C#N)C(=O)NCc2ccccc2)cc1	5	2	-2	3	33*	15
CCCCc1ccc(NC(=O)CSc2nc3ncccc3[nH]2)cc1	-26*	3	1	-21	-4	3
O=C(O)c1cccc2cc(-c3ccccc3)oc(=O)c12	7	2	-10	-9	-4	6
COC(=O)c1ccc2nc(-c3ccco3)c(Cc3cccc(F)c3)n2c1	9	-5	2	nt	-9	30
NC(=O)c1cc(C(=O)c2cccc(Cl)c2Cl)c[nH]1	-48*	3	-4	16	12	10
CC(=O)c1ccc(NS(=O)(=O)c2ccc3c(c2)N(C)CCO3)cc1	-1	-2	134*	-13	-3	-2
CCn1c2ccccc2c2cc(NC(=O)c3ccco3)ccc21	-35*	-12	4	-1	nt	nt
COc1ccc(NC(=O)Nc2ccc3c(c2)C(=O)N([C@@H](C)CO)C[C@@H](C)[C@H](CN(C)S(=O)(=O)c2c(C)noc2C)OCCCC[C@@H](C)O3)cc1	-2	nt	0[16.7 µM]	nt	nt	-35[16.7 µM]
[O-]/C(=C(\C(=S)Nc1ccc(SC(F)F)cc1)[n+]1cccc(CO)c1)c1ccc(Cl)s1	-31*	-27	nt	8	-6	5
CC1(C(=O)NS(=O)(=O)c2ccc3c(c2)CCO3)CCN1C(=O)c1ccccc1CCc1ccccc1 (stereo not given)	-20*	0	-5	-2	-1	-1
CC(C)(C)NC(=O)CSCc1c(Cl)cccc1Cl	-31*	3	nt	nt	-1	nt
SMILES	rRNA inh HTS	S100A4 inh HTS	miR-122 sensor	Vif imaging	FN deposit inh	Env fusion inh
CCC(=O)N1CC2(CN(C(=O)Cc3ccccc3)C2)c2c(n(C)c3cc(OC)ccc23)[C@H]1CO	-4	1	nt	nt	nt	nt
CCCCCn1c2c(c(=N)c3ccccc31)CCC2	-32	-15	-5	-23	8	19
O=C1N/C(=N\S(=O)(=O)Cc2ccccc2)S/C1=C/c1cc([N+](=O)[O-])ccc1O	-20*	-9	nt	-1	5	13
O=C(NCc1cccc(Cl)c1)c1ccc2c(c1)SC1=NS(=O)(=O)CCN12	4	15	nt	19	22	8
C[C@H]1CN([C@@H](C)CO)C(=O)c2cccc(NC(=O)C3CCCCC3)c2O[C@H]1CN(C)S(C)(=O)=O	4	-1	12[16.7 µM]	nt	-12	62*[16.7 µM]
Cc1cccc2cc(COC(=O)c3ccco3)c(=O)[nH]c12	nt	nt	-2	64*	-11	-168
CN(Cc1ccccc1)c1nc(CN2CCOCC2)nc2scc(-c3ccccc3)c12	nt	nt	2	1	-7	-4
Cc1ccc(-c2cc(C(=O)Nc3c(C)n(C)n(-c4ccccc4)c3=O)[nH]n2)c(O)c1	nt	nt	0	-10	-1	-47
CO[C@H]1CN(C)C(=O)c2ccc(NC(C)=O)cc2OC[C@H](C)N(C(=O)C2CC2)C[C@@H]1C	4	0	nt	nt	-21	nt
COc1cc(C(=O)Nc2ccc3ccccc3c2)cc(OC)c1OC	-25*	-3	nt	nt	10	-156
C[C@H](CO)N1C[C@H](C)[C@H](CN(C)S(=O)(=O)c2ccc(Cl)cc2)Oc2ccc(NC(=O)Nc3ccc(C(F)(F)F)cc3)cc2CC1=O	3	-5	94*[16.7 µM]	nt	nt	37[16.7 µM]
COc1ccc(Cl)cc1NC(=O)C1CC(c2c(F)cccc2Cl)=NO1 (stereo not given)	-30*	1	5	3	7	-2
O=C(CN1CCOCC1)N[C@H]1CC[C@@H](CCNS(=O)(=O)c2ccccc2F)O[C@@H]1CO	3	nt	-2[16.7 µM]	nt	2	12[16.7 µM]
O=C(Cn1cc(C(=S)N2CCOCC2)c2ccccc21)N1CCOCC1	nt	nt	4	-6	nt	nt
CNC[C@H]1OCCCC[C@@H](C)Oc2ccc(NS(=O)(=O)c3ccc(OC)cc3)cc2C(=O)N([C@H](C)CO)C[C@H]1C	3	1	1[16.7 µM]	nt	nt	13[16.7 µM]
CN1[C@H](C(=O)NC2Cc3ccccc3C2)[C@@H](CO)[C@@H]2Cn3c(ccc(-c4cccnc4)c3=O)[C@@H]21	-3	-4	0[16.7 µM]	nt	nt	nt
O=C(Cn1ncc2c(=O)oc3ccccc3c21)N1CCC(N2CCCCC2)CC1	2	-4	0	nt	2	74*
CC(C)c1cccc(C(C)C)c1NC(=S)Nc1cccc(Cl)c1	-26*	4	1	-5	7	4
CSC1SCC2C(=O)N(C)C(C(C)C)C(=O)OCC(NC(=O)c3cnc4ccccc4n3)C(=O)NC(C)C(=O)N(C)C1C(=O)N(C)C(C(C)C)C(=O)OCC(NC(=O)c1cnc3ccccc3n1)C(=O)NC(C)C(=O)N2C (stereo not given)	-41	-2	7	7	0	84*
O=C(c1ccco1)c1nnn(Cc2ccccc2)c1-c1ccccc1	-36*	0	11	-3	nt	nt
